This is a sample that favours compounds with a hit; in the whole collection about 4.2% have one here.
TMEM16A inh – TMEM16A chloride channel inhibitors, primary screen, cell-based, HTS | Anoctamin-1 (Mus musculus), Q8BHY3 | HEK293 TMEM16A/YFP iodide influx fluorescence, ionomycin | normalized B-score (activity score, 25-100; higher = stronger inhibition) at 10 µM | 310,000 tested, 1.2% active | AID 588511, 2011;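 active = ratio plate-corrected score three or more library SD toward inhibition, starting fluorescence score within five deviations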;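 note: score derived from kinetic fluorescence span divided by baseline fluorescence per well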
CHOP inh – inhibitors of CHOP promoter induction, primary screen, cell-based, unfolded protein response, luciferase reporter. AID 2732, 2010. CHO-K1 CHOP-promoter luciferase, tunicamycin-induced, 15-18 h. inhibition, % at 10 µM. 220,000 tested, 3.8% active;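 active = compounds that reduced the stress-induced luciferase reporter signal by more than about 70% of percent inhibition, limit read from the data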;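 note: 0% = tunicamycin plus vehicle and 100% = wells without tunicamycin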
ANO1 activ – TMEM16A chloride channel activators or potentiators, primary screen, cell-based, HTS. HEK293 TMEM16A/YFP-H148Q/I152L, iodide quench fluorescence; hits give low values. 340,000 tested, 0.3% active. AID 623877, 2012. B-score at 10 µM;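 active = fluorescence-ratio B-score plate-corrected deviation score at least 3 library SD below zero, with starting fluorescence score within 5 deviations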;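 note: channel opened by trigger with iodide after compound preincubation; score built on the fluorescence ratio of max minus min over baseline; more negative score means more quench and so TMEM16A activation or potentiation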
Lipid droplet – inhibitors of hepatocyte lipid droplet formation, primary screen, imaging, high-throughput imaging, BODIPY stain; AID 1656, 2009; inhibition, % at 6.5 µM; AML12 mouse hepatocytes, oleate lipid droplets; 240,000 tested, 0.4% active;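 active = lipid droplet intensity inhibited by at least 50%, with more than 500 cells counted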
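Material – AML12 mouse liver cells · Also added – oleate loading, 100 µM · Compound dosing – 6.5 µM single-point dosing · Times – overnight treatment with compound plus oleate · Measured by – fluorescence imaging, 20x objective, two fields per well · Read-out – percent inhibition of filter-corrected integrated lipid droplet intensity per well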
UPR XBP1 act – activators of adaptive XBP1 UPR arm, primary screen, cell-based, CHO-XBP1 luciferase reporter, luminescence, uHTS; IRE1-XBP1 UPR activation; percent of tunicamycin response, DMSO as zero; 330,000 tested, 0.33% active; activation, % at 20 µM;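 active = versus positive control, 20 µM dose yields 30% or more activation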;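 note: 100% = tunicamycin at 10 µg/mL and 0% = DMSO only wells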
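Material: CHO cell line with stable XBP1 luciferase reporter; buffer or medium: F12 medium containing 10% fetal bovine serum; compound: single point, 20 µM final compound, 1% DMSO; incubation: 6 h treatment, 37 °C; measured by: glow luminescence from Steady-Glo reagent; evaluation: activation, % of tunicamycin; control set: tunicamycin high, DMSO low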
UPR CHOP act – activators of apoptotic CHOP UPR arm, primary screen, cell-based, CHO-CHOP luciferase reporter, luminescence, uHTS; UPR activation; percent of tunicamycin response over DMSO baseline; activation, % at 10 µM; 330,000 tested, 0.34% active; AID 449763, 2010;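 active = at 10 µM dose, activation of 40% or more, normalized to positive control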;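 note: 100% = tunicamycin at 10 µg/mL and 0% = DMSO alone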
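Test system: CHO-CHOP cells, stable luciferase reporter of PERK-eIF2a-CHOP signalling | Quantity: 500 CHO-CHOP cells per well | Buffer or medium: F12 plus 10% serum | Compound dosing: 10 µM single point, 0.5% DMSO | Schedule: 6 h compound treatment, 37 °C | Signal: Luciferase luminescence | Control set: Tunicamycin high control, DMSO low control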
TMEM16A reconf – TMEM16A chloride channel inhibitors, confirmation, cell-based, re-confirmation; shares compounds with TMEM16A inh; 2,300 tested, 39% active; HEK293 TMEM16A/YFP-H148Q, iodide quench fluorescence; ionomycin added to raise cell calcium; AID 652189, 2013; inhibition, % at 10 µM;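 active = mean duplicate percent inhibition, scaled so buffer wells are 0 and the reference blocker 100, over three buffer SD above buffer mean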
HEK293 Ca mobil – calcium mobilization in TMEM16A/YFP HEK293 cells, confirmation, counter-screen for TMEM16A inhibitor project; shares compounds with TMEM16A inh; Fluo4 calcium mobilization; calcium response (% of ionomycin), % at 10 µM; 2,300 tested, 2% active;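 active = duplicate-averaged calcium signal over 20% of the ionomycin maximum, relative to buffer baseline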;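 note: each well's signal is peak minus trough fluorescence divided by its pre-addition baseline; 0% = buffer wells and 100% = ionomycin wells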
YFP-HEK293 quench – iodide YFP quench changes in parental YFP-HEK293, counter-screen for TMEM16A inhibitor project, cell-based. AID 652233, 2013. 2,300 tested, under 10 active. YFP ratio F(max-min)/F0 at 10 µM. ionomycin. shares compounds with TMEM16A inh;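 active = yellow fluorescent protein signal ratio exceeding the buffer control mean by over 5 SD of those controls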;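 note: ratio is mean of duplicate wells from kinetic YFP trace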
ClC-1 inh – ClC-1 chloride channel inhibition, selectivity assay for TMEM16A inhibitor project, cell-based, voltage-dependent ClC-1 | shares compounds with TMEM16A inh | CHO ClC-1-YFP, iodide influx fluorescence quench; iodide control reads 0, buffer control 100 | ratio percent, % at 10 µM | 2,300 tested, under 10 active | AID 652236, 2013;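 active = duplicate-mean ratio percent above the mean of iodide-only control wells, which defines zero, plus 5 of their SD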;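 note: higher percent means stronger block of ClC-1 iodide influx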
Target sequence (P35524 whole entry, looked up): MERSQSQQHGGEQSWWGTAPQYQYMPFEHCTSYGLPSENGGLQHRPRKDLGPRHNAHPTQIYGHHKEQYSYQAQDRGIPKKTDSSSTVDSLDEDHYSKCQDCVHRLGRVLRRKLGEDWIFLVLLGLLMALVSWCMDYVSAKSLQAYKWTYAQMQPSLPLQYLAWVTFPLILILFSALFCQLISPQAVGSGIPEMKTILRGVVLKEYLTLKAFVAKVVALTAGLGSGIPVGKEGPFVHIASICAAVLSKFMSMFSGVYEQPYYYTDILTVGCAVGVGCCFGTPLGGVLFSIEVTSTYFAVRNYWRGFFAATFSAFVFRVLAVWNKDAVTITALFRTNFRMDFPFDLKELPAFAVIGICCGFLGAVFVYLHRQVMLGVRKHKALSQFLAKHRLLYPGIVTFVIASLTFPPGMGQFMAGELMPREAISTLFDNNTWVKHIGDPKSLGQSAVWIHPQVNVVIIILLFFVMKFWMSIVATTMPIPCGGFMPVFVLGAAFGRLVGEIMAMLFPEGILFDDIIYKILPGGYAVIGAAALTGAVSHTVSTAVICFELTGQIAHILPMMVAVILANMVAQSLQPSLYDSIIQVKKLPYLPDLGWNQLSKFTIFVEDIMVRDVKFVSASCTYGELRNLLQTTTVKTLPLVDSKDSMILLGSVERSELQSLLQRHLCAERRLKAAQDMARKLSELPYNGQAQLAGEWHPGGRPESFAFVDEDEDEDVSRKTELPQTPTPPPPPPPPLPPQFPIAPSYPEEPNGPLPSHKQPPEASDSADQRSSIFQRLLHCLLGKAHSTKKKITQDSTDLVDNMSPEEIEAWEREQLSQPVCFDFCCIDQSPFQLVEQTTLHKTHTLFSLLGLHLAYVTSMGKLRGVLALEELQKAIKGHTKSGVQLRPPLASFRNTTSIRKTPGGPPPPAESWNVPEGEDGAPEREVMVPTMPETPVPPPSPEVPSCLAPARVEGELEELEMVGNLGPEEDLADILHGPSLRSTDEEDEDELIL
Numbers without * were called inactive; i = inactive; x = no result given.

SMILES	TMEM16A inh	CHOP inh	ANO1 activ	Lipid droplet	UPR XBP1 act	UPR CHOP act	TMEM16A reconf	HEK293 Ca mobil	YFP-HEK293 quench	ClC-1 inh
CCCCOCCCNC(=O)c1c(-c2ccccc2)noc1C	25*	27	i	-3	-1	1	i	i	-1.2	-15
Cn1c(=O)c2c(ncn2CC(=O)N/N=C/C=C\c2ccccc2[N+](=O)[O-])n(C)c1=O	i	13	x	17	-3	3	x	x	x	x
CCOc1ccccc1NC(=O)Nc1c(C)n(-c2ccccc2)c(=O)n1C	100*	15	i	x	-1	-1	i	i	-0.81	-1
Nc1cc(N)nc(SCC(=O)NCCC2=CCCCC2)n1	i	x	i	x	0	0	x	x	x	x
CSc1nc2ccc(NS(=O)(=O)c3ccc(Cl)s3)cc2s1	100*	21	i	1	-1	2	32%*	i	-0.9	-17
Cc1noc(C)c1COC(=O)c1cccc(S(=O)(=O)N2CCCCCC2)c1	25*	x	i	x	-2	0	i	i	-0.81	-20
CCN(CC)CCNC1=NCCn2c1cc1cc(OC)ccc12	25*	17	i	31	0	1	i	i	-0.98	-12
CCCN(CCC)Cc1cc2ccccc2c2c1COC2	i	32	i	x	0	-2	x	x	x	x
CCCCOc1cccc(C(=O)N(Cc2ccccc2)C2CCS(=O)(=O)C2)c1 (stereo not given)	i	x	i	-5	-1	1	x	x	x	x
COc1ccc(CN2CCC(C(=O)Nc3ccc(Oc4ccccc4)nc3)CC2)cc1F	25*	x	i	-8	-4	1	i	i	-1	-12
COc1ccc([N+](=O)[O-])cc1NCc1ccccc1C	100*	-31	i	x	1	2	i	i	-1.2	-9
Cn1c(CC(=O)Nc2ccccc2)c(Sc2ccccc2)c2ccccc21	i	48	i	42	-3	-2	x	x	x	x
O=C(OCc1ccccn1)c1ccc(COc2ccc3ccccc3c2)o1	25*	28	i	-1	-3	-2	32%*	i	-1.1	-2
COC(=O)c1c(N)c(C#N)c2n1CCCCC2	i	8	i	x	0	1	x	x	x	x
COc1ccc(C)cc1NC(=O)C1CCCN(S(=O)(=O)c2cccc3cccnc23)C1 (stereo not given)	100*	x	i	-17	-3	-2	i	i	-0.92	-4
O=C(CC(Cc1ccccc1)c1ccco1)NC1CCCCC1 (stereo not given)	i	25	i	-4	1	-2	i	i	-1.2	0
